Measured values: ChEMBL document CHEMBL1149158, “Combination of paclitaxel and nitric oxide as a novel treatment for the reduction of restenosis” (J Med Chem, 2004)
pIC50: −log10 of the molar value.

Legend:
Oryctolagus cuniculus [1] = assay: In vivo nitric oxide(NO) release was determined by the coated stent compound in rabbit iliac at 6 hrs; value expressed as mercury displaceable nitric oxide; type: functional
Procedure, shortened: (§1)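 Coated stent deployed in rabbit iliac artery, position confirmed by angiography; 6 h later animal euthanized with 120 mg/kg iv sodium pentobarbital, stent recovered from the artery and nitrosothiol/NO content measured by chemiluminescence; retained content expressed relative to original load.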

Homo sapiens = species: Homo sapiens; assay: (§2) In vitro antiproliferative effect on cultured human coronary artery smooth muscle cells (hCASMC); type: functional
Procedure, shortened: (§3)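 Human coronary artery smooth muscle cells seeded at 3×10^4 per well in SmGM2 growth medium; compound added from 1000× ethanol stock 3-4 h after seeding, ethanol vehicle controls, n = 4 per point. After 68-72 h cells trypsinized and viable (Trypan Blue negative) cells counted by hemacytometer; mean ± SD.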

Oryctolagus cuniculus [2] = assay: In vivo nitric oxide(NO) release was determined by the coated stent compound in rabbit iliac at 6 hrs; value expressed as percent remaining nitric oxide; type: functional; procedure, shortened: as §1
Oryctolagus cuniculus [3] = assay: In vivo nitric oxide(NO) release was determined by the coated stent compound in rabbit iliac at 0 h; value expressed as mercury displaceable nitric oxide; type: functional
Oryctolagus cuniculus [4] = species: Oryctolagus cuniculus; assay: In vitro antiplatelet aggregatory effect in rabbit platelet rich plasma (PRP); type: functional
Procedure, shortened: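 Rabbit blood collected 10:1 into 3.8% trisodium citrate pH 6.5, spun 180g 15 min at 21 °C to give PRP. PRP preincubated 2 min at 37 °C with compound (500× ethanol stock), then aggregation induced with ADP (5–10 μM) and followed in an aggregometer; percent inhibition calculated relative to maximum aggregation amplitude.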

[5] = tested on: Coronary artery smooth muscle cell line; assay: as §2; type: functional, cell-based; procedure, shortened: as §3
[6] = Stent coated compound was evaluated for mercury displaceable NO before sterilization (Electron-Beam Radiation); type: functional
[7] = Stent coated compound was evaluated for mercury displaceable NO after sterilization (Electron-Beam Radiation); type: functional
Oryctolagus cuniculus [8] = species: Oryctolagus cuniculus; assay: Compound was evaluated to determine the stenosis in Rabbit Iliac Arteries value expressed as difference from polymer coated stents; type: functional
Oryctolagus cuniculus [9] = species: Oryctolagus cuniculus; assay: Compound was evaluated to determine the stenosis in Rabbit Iliac Arteries value expressed as difference from bare stents; type: functional
Oryctolagus cuniculus [10] = species: Oryctolagus cuniculus; assay: Compound was evaluated to determine the stenosis in Rabbit Iliac Arteries; type: functional
Oryctolagus cuniculus [11] = species: Oryctolagus cuniculus; assay: Compound was evaluated to determine the stenosis in Rabbit Iliac Arteries value expressed as net effect of NO over paclitaxel coated stents; type: functional

| Structure (SMILES) | Activity (Oryctolagus cuniculus [1]) | Activity (Oryctolagus cuniculus [2]) | Activity (Oryctolagus cuniculus [3]) | pIC50 [5] | Activity [6] | Activity [7] | other results |
| --- | --- | --- | --- | --- | --- | --- | --- |
| CC(=O)O[C@H]1C(=O)[C@@]2(C)C([C@H](OC(=O)c3ccccc3)[C@]3(O)C[C@H](OC(=O)[C@H](O)[C@@H](NC(=O)c4ccccc4)c4ccccc4)C(C)=C1C3(C)C)[C@]1(OC(C)=O)CO[C@@H]1C[C@@H]2OC(=O)CC(C)(C)SN=O (some centres not stated) [listing 1 of 2 here] | 214 nM stent-1 | 65% | 369 nmol/stent |  |  |  | pIC50 (Homo sapiens): ~7.70; pIC50 (Oryctolagus cuniculus [4]): 5.00 |
| CC(=O)O[C@H]1C(=O)[C@@]2(C)C([C@H](OC(=O)c3ccccc3)[C@]3(O)C[C@H](OC(=O)[C@H](O)[C@@H](NC(=O)c4ccccc4)c4ccccc4)C(C)=C1C3(C)C)[C@]1(OC(C)=O)CO[C@@H]1C[C@@H]2OC(=O)CC(C)(C)S (some centres not stated) |  |  |  | 7.70 |  |  |  |
| CC(=O)O[C@H]1C(=O)[C@@]2(C)C([C@H](OC(=O)c3ccccc3)[C@]3(O)C[C@H](OC(=O)[C@H](O)[C@@H](NC(=O)c4ccccc4)c4ccccc4)C(C)=C1C3(C)C)[C@]1(OC(C)=O)CO[C@@H]1C[C@@H]2OC(=O)CC(C)(C)SN=O (some centres not stated) [listing 2 of 2 here] |  |  |  |  | 349 nM stent-1 | 316 nM stent-1 |  |
| CN(C)C(=O)CC1(SN=O)C2CC3CC(C2)CC1C3 (configuration not stated) | 18 nM stent-1 | 5% | 417 nmol/stent | 4.82 | 436 nM stent-1 | 440 nM stent-1 |  |
| CC(=O)O[C@H]1C(=O)[C@@]2(C)[C@H]([C@H](OC(=O)c3ccccc3)[C@]3(O)C[C@H](OC(=O)[C@H](O)[C@@H](NC(=O)c4ccccc4)c4ccccc4)C(C)=C1C3(C)C)[C@]1(OC(C)=O)CO[C@@H]1C[C@@H]2O [PACLITAXEL] |  |  |  | ~9.00 |  |  | Activity (Oryctolagus cuniculus [8]): -11%; Activity (Oryctolagus cuniculus [9]): 23%; Stenosis (Oryctolagus cuniculus [10]): 22.6% |
| CC(=O)O[C@H]1C(=O)[C@@]2(C)C([C@H](OC(=O)c3ccccc3)[C@]3(O)C[C@H](OC(=O)[C@H](O)[C@@H](NC(=O)c4ccccc4)c4ccccc4)C(C)=C1C3(C)C)[C@]1(OC(C)=O)CO[C@@H]1C[C@@H]2OC(=O)CC(C)(C)SN=O.CN(C)C(=O)CC1(SN=O)C2CC3CC(C2)CC1C3 (some centres not stated) [listing 1 of 2 here] |  |  |  |  | 733 nM stent-1 | 746 nM stent-1 |  |
| CC(=O)O[C@H]1C(=O)[C@@]2(C)C([C@H](OC(=O)c3ccccc3)[C@]3(O)C[C@H](OC(=O)[C@H](O)[C@@H](NC(=O)c4ccccc4)c4ccccc4)C(C)=C1C3(C)C)[C@]1(OC(C)=O)CO[C@@H]1C[C@@H]2OC(=O)CC(C)(C)SN=O.CN(C)C(=O)CC1(SN=O)C2CC3CC(C2)CC1C3 (some centres not stated) [listing 2 of 2 here] | 209 nM stent-1 | 31% | 627 nmol/stent |  |  |  | Activity (Oryctolagus cuniculus [8]): -41%; Activity (Oryctolagus cuniculus [9]): -18%; Stenosis (Oryctolagus cuniculus [10]): 15%; Activity (Oryctolagus cuniculus [11]): -34% |
